Measured values reported in ChEMBL document CHEMBL2040780, “Antiarrhythmic properties of phenylpiperazine derivatives of phenytoin with α₁-adrenoceptor affinities” (Bioorg Med Chem, 2012).
The source made the active and inactive calls.

How the values were obtained:
[1] = target: T1, Adrenergic receptor alpha-1 (Rattus norvegicus, UniProt P15823+P23944+P43140); test: Displacement of [3H]prazosin from alpha1 adrenoceptor in rat cerebral cortex after 30 mins by microbeta scintillation counting; type: tissue-based
T1 sequence (P15823 whole entry): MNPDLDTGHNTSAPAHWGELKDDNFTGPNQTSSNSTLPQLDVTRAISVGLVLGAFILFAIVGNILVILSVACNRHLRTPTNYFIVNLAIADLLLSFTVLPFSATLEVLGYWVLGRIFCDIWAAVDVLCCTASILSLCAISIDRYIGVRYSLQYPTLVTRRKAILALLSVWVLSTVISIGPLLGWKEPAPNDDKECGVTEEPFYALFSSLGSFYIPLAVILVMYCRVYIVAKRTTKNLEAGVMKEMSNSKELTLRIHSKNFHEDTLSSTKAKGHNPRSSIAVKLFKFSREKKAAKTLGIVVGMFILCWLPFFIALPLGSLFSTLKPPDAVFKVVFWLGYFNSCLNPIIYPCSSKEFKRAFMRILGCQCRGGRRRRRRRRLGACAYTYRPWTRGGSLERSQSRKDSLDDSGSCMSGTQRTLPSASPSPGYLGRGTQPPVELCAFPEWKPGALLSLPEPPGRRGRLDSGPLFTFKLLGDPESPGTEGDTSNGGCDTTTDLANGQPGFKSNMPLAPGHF
T1 sequence (P23944 whole entry): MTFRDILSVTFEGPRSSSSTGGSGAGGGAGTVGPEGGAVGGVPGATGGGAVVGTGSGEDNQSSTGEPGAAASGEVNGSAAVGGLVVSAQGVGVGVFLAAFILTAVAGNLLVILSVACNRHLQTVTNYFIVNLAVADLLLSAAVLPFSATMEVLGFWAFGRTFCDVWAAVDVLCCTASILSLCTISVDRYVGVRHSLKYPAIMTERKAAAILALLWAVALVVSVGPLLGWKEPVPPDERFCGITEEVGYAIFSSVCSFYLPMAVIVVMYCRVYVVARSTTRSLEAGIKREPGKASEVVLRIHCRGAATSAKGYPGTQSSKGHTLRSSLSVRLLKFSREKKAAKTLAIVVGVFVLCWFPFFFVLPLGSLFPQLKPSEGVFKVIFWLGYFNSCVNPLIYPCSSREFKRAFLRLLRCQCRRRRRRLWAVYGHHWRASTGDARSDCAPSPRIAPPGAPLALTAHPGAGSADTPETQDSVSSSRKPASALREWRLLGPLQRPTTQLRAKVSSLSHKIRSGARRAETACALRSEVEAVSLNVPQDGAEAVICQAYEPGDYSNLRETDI
T1 sequence (P43140 whole entry): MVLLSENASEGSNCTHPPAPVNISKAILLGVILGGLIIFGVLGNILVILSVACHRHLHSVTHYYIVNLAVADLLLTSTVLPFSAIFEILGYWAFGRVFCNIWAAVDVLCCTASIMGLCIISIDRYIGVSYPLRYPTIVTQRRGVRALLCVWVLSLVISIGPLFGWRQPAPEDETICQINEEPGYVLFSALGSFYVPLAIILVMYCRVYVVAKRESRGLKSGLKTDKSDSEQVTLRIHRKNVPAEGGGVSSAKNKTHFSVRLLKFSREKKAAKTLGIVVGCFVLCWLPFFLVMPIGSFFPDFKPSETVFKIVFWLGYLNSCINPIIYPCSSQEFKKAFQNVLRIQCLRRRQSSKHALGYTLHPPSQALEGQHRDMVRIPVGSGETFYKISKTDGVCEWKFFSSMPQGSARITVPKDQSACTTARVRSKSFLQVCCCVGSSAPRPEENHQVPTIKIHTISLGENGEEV
Procedure, shortened: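 Rat cerebral cortex homogenised in ice-cold 50 mM Tris-HCl (pH 7.6 at 25 °C), washed twice at 20000×g and resuspended at 10 mg wet weight/ml. Incubated with [3H]prazosin (19.5 Ci/mmol) and test compound for 30 min at 25 °C. Nonspecific binding defined with 10 µM phentolamine. GF/B filtration, scintillation counting, three-parameter logistic competition fit.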

[2] = system: Rattus norvegicus; test: Cardiotoxicity in Wistar rat assessed as effect on Q-T interval at 10 mg/kg, iv after 15 mins; type: toxicity, organism-based; parameters: dose 10 mg/kg, route intravenous; details: in vivo, 0.25 h
Procedure, shortened: (§1)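 Male Wistar rats (180–250 g), anaesthetised with thiopental 60 mg/kg ip. Standard lead II ECG recorded at 50 mm/s just before dosing and at 1, 5 and 15 min after. Heart rate and P–Q, Q–T and QRS intervals were read. n=6 per group, mean ± SEM, one-way ANOVA.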

[3] = system: Rattus norvegicus; test: Cardiotoxicity in Wistar rat assessed as effect on P-Q interval at 10 mg/kg, iv after 1 min; type: toxicity, organism-based; parameters: dose 10 mg/kg, route intravenous; details: in vivo; procedure, shortened: as §1
[4] = system: Rattus norvegicus; test: Antiarrhythmic activity in Wistar rat assessed as effect on heart beat at 10 mg/kg, iv after 5 mins; type: functional; procedure, shortened: as §1
[5] = system: Rattus norvegicus; test: Cardiotoxicity in Wistar rat assessed as effect on Q-T interval at 10 mg/kg, iv after 1 min; type: toxicity, organism-based; parameters: dose 10 mg/kg, route intravenous; details: in vivo; procedure, shortened: as §1
[6] = system: Rattus norvegicus; test: Cardiotoxicity in Wistar rat assessed as effect on QRS interval at 10 mg/kg, iv after 15 mins; type: toxicity, organism-based; parameters: dose 10 mg/kg, route intravenous; details: in vivo, 0.25 h; procedure, shortened: as §1
[7] = system: Rattus norvegicus; test: Antiarrhythmic activity in dosed Wistar rat assessed as protection against barium chloride-induced fibrillation administered 15 mins prior to barium chloride-challenge; type: functional
Procedure, shortened: (§2)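 Szekeres model in male Wistar rats. Activity is gradual disappearance of arrhythmia with restored sinus rhythm; protection against disturbances and death scored. Groups of 6 animals.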

[8] = system: Rattus norvegicus; test: Antiarrhythmic activity in Wistar rat assessed as effect on heart beat at 10 mg/kg, iv after 15 mins; type: functional; procedure, shortened: as §1
[9] = system: Rattus norvegicus; test: Hypotensive activity in normotensive Wistar rat assessed as decrease in systolic blood pressure at 2.5 to 10 mg/kg, iv after 1 min measured up to 60 mins; type: organism-based, Artery; parameters: dose 2.5-10 mg/kg, route intravenous; details: in vivo
Procedure, shortened: (§3)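 Right carotid artery cannulated with heparin-saline-filled tubing for blood pressure recording. After 5 min stabilisation, compound injected iv into the caudal vein (2.5–10 mg/kg, 1 ml/kg). Systolic and diastolic pressure followed for 60 min. n=6 per group, mean ± SEM, one-way ANOVA.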

[10] = system: Rattus norvegicus; test: Cardiotoxicity in Wistar rat assessed as effect on QRS interval at 10 mg/kg, iv after 1 min; type: toxicity, organism-based; parameters: dose 10 mg/kg, route intravenous; details: in vivo; procedure, shortened: as §1
[11] = system: Rattus norvegicus; test: Hypotensive activity in normotensive Wistar rat assessed as decrease in diastolic blood pressure at 2.5 to 10 mg/kg, iv at 1 min; type: organism-based, Artery; parameters: dose 2.5-10 mg/kg, route intravenous; details: in vivo; procedure, shortened: as §3
[12] = system: Rattus norvegicus; test: Antiarrhythmic activity in iv dosed Wistar rat assessed as protection against barium chloride-induced extrasystoles administered 15 mins prior to barium chloride-challenge; type: functional; procedure, shortened: as §2
[13] = system: Rattus norvegicus; test: Antiarrhythmic activity in iv dosed barium chloride-induced Wistar rat arrhythmia model assessed as protection against mortality administered 15 mins prior to barium chloride-challenge; type: functional; details: Heart
Procedure, shortened: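 Male Wistar rats (180–250 g), groups of 6. Activity criterion: gradual disappearance of arrhythmia and restoration of sinus rhythm; protection against heart disturbances and death scored.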

[14] = system: Rattus norvegicus; test: Antiarrhythmic activity in Wistar rat assessed as effect on heart beat at 10 mg/kg, iv after 1 min; type: functional; procedure, shortened: as §1
[15] = system: Rattus norvegicus; test: Antiarrhythmic activity in iv dosed Wistar rat assessed as protection against adrenaline-induced arrhythmia administered 15 mins prior to adrenaline-challenge; type: functional; details: Heart
Procedure, shortened: (§4)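 Szekeres model in male Wistar rats anaesthetised with thiopental (60 mg/kg ip). Test compound given iv in water (2.5–10 mg/kg) 15 min before adrenaline 20 µg/kg iv. Scored for extrasystoles, bigeminy and mortality; activity means no premature beats and inhibited arrhythmia versus controls.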

[16] = system: Rattus norvegicus; test: Hypotensive activity in normotensive Wistar rat assessed as decrease in diastolic blood pressure at 2.5 to 10 mg/kg, iv after 1 min measured up to 60 mins; type: organism-based, Artery; parameters: dose 2.5-10 mg/kg, route intravenous; details: in vivo; procedure, shortened: as §3
[17] = system: Rattus norvegicus; test: Antiarrhythmic activity in Wistar rat assessed as protection against adrenaline-induced bigeminy at 2.5 to 10 mg/kg, iv administered 15 mins prior to adrenaline-challenge; type: functional, organism-based; details: Heart; procedure, shortened: as §4
[18] = system: Rattus norvegicus; test: Cardiotoxicity in Wistar rat assessed as effect on P-Q interval at 10 mg/kg, iv after 5 mins; type: toxicity, organism-based; parameters: dose 10 mg/kg, route intravenous; details: in vivo; procedure, shortened: as §1
[19] = system: Rattus norvegicus; test: Cardiotoxicity in Wistar rat assessed as effect on QRS interval at 10 mg/kg, iv after 5 mins; type: toxicity, organism-based; parameters: dose 10 mg/kg, route intravenous; details: in vivo; procedure, shortened: as §1
[20] = system: Rattus norvegicus; test: Cardiotoxicity in Wistar rat assessed as effect on Q-T interval at 10 mg/kg, iv after 5 mins; type: toxicity, organism-based; parameters: dose 10 mg/kg, route intravenous; details: in vivo; procedure, shortened: as §1
[21] = system: Rattus norvegicus; test: Hypotensive activity in normotensive Wistar rat assessed as decrease in systolic blood pressure at 2.5 to 10 mg/kg, iv at 1 min; type: organism-based, Artery; parameters: dose 2.5-10 mg/kg, route intravenous; details: in vivo; procedure, shortened: as §3
[22] = system: Rattus norvegicus; test: Cardiotoxicity in Wistar rat assessed as effect on P-Q interval at 10 mg/kg, iv after 15 mins; type: toxicity, organism-based; parameters: dose 10 mg/kg, route intravenous; details: in vivo, 0.25 h; procedure, shortened: as §1
[23] = system: Rattus norvegicus; test: Antiarrhythmic activity in Wistar rat assessed as protection against adrenaline-induced extrasystoles at 2.5 to 10 mg/kg, iv administered 15 mins prior to adrenaline-challenge; type: functional, organism-based; details: Heart; procedure, shortened: as §4

Row | Structure (SMILES) | Ki [1] | pKi [1] | Activity [2] | Activity [3] | Activity [4] | Activity [5] | Activity [6] | Activity [8] | Activity [9] | Activity [10] | Activity [11] | Activity [14] | Activity [16] | Activity [18] | Activity [19] | Activity [20] | Activity [21] | Activity [22] | other results
1 | CCOc1ccccc1N1CCN(CCCN2C(=O)N(C(C)C(=O)OC)C(=O)C2(c2ccccc2)c2ccccc2)CC1.Cl (stereo not drawn) | 401.2 nM | 6.4 |  |  |  |  |  |  |  |  |  |  |  |  |  |  |  |  | 
2 | CCOc1ccccc1N1CCN(CC(O)CN2C(=O)N(C)C(=O)C2(c2ccccc2)c2ccccc2)CC1.Cl (racemic) |  |  | 118 ms | 75 ms | 241 min⁻¹ | 109 ms | 17 ms | 242 min⁻¹ | Toxic | 18 ms | Toxic | 246 min⁻¹ | Toxic | 79 ms | 16 ms | 114 ms | Toxic | 79 ms | Activity ([7]; Heart): inactive; Activity ([12]; Heart): inactive; Activity [13]: inactive; ED50 [15]: 0.33 mg/kg; Activity [17]: Active; Activity [23]: Active
3 | CN1C(=O)N(CC(O)CN2CCN(c3ccccc3Cl)CC2)C(c2ccccc2)(c2ccccc2)C1=O.Cl (racemic) | 483 nM | 6.32 | 72 ms | 60 ms | 278 min⁻¹ | 83 ms | 16 ms | 303 min⁻¹ |  | 17 ms |  | 279 min⁻¹ |  | 60 ms | 16 ms | 76 ms |  | 60 ms | Activity [7]: >50%; Activity [12]: >50%
4 | C=CC(C(=O)OC)N1C(=O)N(CC(O)CN2CCN(c3ccccc3OC)CC2)C(c2ccccc2)(c2ccccc2)C1=O.Cl (racemic) |  |  | 71 ms | 56 ms | 294 min⁻¹ | 82 ms | 25 ms | 291 min⁻¹ |  | 25 ms |  | 261 min⁻¹ |  | 57 ms | 23 ms | 78 ms |  | 56 ms | Activity ([7]; Heart): inactive; Activity ([12]; Heart): inactive; Activity [13]: inactive
5 | COC(=O)CN1C(=O)N(CC(O)CN2CCN(c3ccccc3F)CC2)C(c2ccccc2)(c2ccccc2)C1=O.Cl (racemic) | 3300 nM | 5.48 | 71 ms | 66 ms | 256 min⁻¹ | 86 ms | 15 ms | 281 min⁻¹ | Non-toxic | 17 ms | Toxic | 284 min⁻¹ | Non-toxic | 61 ms | 17 ms | 82 ms | Toxic | 58 ms | 

Continued, in another order:

Row | Ki [1] | pKi [1] | Structure (SMILES) | Activity [2] | Activity [3] | Activity [4] | Activity [5] | Activity [6] | Activity [8] | Activity [9] | Activity [10] | Activity [11] | Activity [14] | Activity [16] | Activity [18] | Activity [19] | Activity [20] | Activity [21] | Activity [22] | other results
6 | 412.9 nM | 6.38 | COc1ccccc1N1CCN(CCCN2C(=O)N(C)C(=O)C2(c2ccccc2)c2ccccc2)CC1.Cl |  |  |  |  |  |  |  |  |  |  |  |  |  |  |  |  | 
7 | 542.3 nM | 6.27 | CN1C(=O)N(CC(O)CN2CCN(c3ccccc3)CC2)C(c2ccccc2)(c2ccccc2)C1=O.Cl (racemic) | 74 ms | 66 ms | 260 min⁻¹ | 109 ms | 18 ms | 263 min⁻¹ | Non-toxic | 23 ms | Toxic | 270 min⁻¹ | Non-toxic | 59 ms | 20 ms | 79 ms | Toxic | 59 ms | 
